Only some compounds are listed: those with a hit (about 4.1% of all), similar ones and a draw of the others.
MrgX1 antagonist – blocks BAM8-22 activation of human MrgX1 receptor; 310,000 tested, 1.3% active; Q96LB2; MRGX1-HEK293 calcium flux, Fluo-4, BAM8-22 antagonism; stronger effect = lower value; B-score at 10 µM; AID 588676;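 active means calcium-response B-score plate-corrected more than 3 library SD below zero, starting fluorescence within 5 deviations, no agonist response on first addition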;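 further: peak minus trough fluorescence over baseline after final BAM8-22 challenge near maximal dose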
Target sequence (Q96LB2 whole entry, looked up): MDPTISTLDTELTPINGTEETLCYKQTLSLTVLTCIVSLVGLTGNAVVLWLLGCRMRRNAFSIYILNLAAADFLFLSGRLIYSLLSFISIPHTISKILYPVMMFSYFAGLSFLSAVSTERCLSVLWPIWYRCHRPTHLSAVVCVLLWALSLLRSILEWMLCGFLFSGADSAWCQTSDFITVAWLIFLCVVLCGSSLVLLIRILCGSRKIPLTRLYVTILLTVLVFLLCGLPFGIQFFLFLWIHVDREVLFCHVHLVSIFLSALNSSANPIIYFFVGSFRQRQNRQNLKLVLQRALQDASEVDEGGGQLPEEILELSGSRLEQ
RGS4 inh – human RGS4 inhibition. HEK293 M3R/RGS4 inducible, Fluo-4 calcium flux; stronger effect = higher value; triggered by carbachol at its EC20. B-score at 10 µM. 310,000 tested, 0.45% active. AID 463165;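 active means B-score, a plate-corrected calcium signal, over three deviations above library mean, with baseline fluorescence within five deviations of library mean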;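 further: RGS4 expression induced by doxycycline in cells with stable M3 receptor; B-score is computed from the integrated fluorescence ratio over baseline after carbachol; higher B-score means a larger calcium signal and so more RGS4 inhibition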
Target sequence (P49798 whole entry, looked up): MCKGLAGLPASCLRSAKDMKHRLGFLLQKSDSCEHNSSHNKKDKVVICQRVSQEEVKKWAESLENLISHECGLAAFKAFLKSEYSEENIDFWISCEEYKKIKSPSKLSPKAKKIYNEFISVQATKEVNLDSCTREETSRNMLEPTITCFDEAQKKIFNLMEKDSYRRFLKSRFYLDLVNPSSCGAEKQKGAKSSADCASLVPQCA
MrgX1 PAM – human MrgX1 positive allosteric modulation, primary screen. AID 588675. 310,000 tested, 0.63% active. MrgX1-HEK293, Fluo-4 calcium flux, FDSS; stronger effect = higher value. B-score at 10 µM. Q96LB2;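 active means plate-corrected calcium response at least 3 library SD above typical, normal starting fluorescence, not activating the receptor alone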;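 further: compound read alongside a low EC10 to EC30 dose of BAM8-22 agonist; peak minus trough fluorescence over baseline measured at the second addition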
Kir21 block – Kir2.1 (mouse) channel inhibition. P35561. 310,000 tested, 0.85% active. B-score at 10 µM. HEK293-Kir2.1, FluxOR thallium flux fluorescence; stronger effect = lower value;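 active means fluorescence ratio B-score at or below minus 3 SD of library scores, with starting-brightness B-score within 2 SD, cut at about -4.2 in these data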;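 further: channel flux triggered by added potassium and thallium sulfate stimulus; B-score of peak minus minimum fluorescence over baseline after thallium stimulus; more negative B-score means stronger Kir2.1 block with less thallium influx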
MrgX1 ag – activates human MrgX1 receptor signaling; MrgX1-HEK293 cells, Fluo-4 calcium fluorescence, agonist mode; stronger effect = higher value; B-score at 10 µM; 310,000 tested, 0.44% active; AID 588627;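 active means calcium response B-score plate-corrected fluorescence ratio at least 3 library SD, with starting fluorescence B-score inside 5 SD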
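Material: MrgX1-expressing HEK293 cells; input: 15,000 cells per well; doses: test compound given as first of three sequential additions; schedule: overnight plating before 1 h dye loading; technique: Fluo-4 NW calcium-flux fluorescence, kinetic read; evaluation: baseline-normalised fluorescence change ratio, B-scored; control set: plate-wise positive and negative controls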
RGS4 pot – potentiators or activators of RGS4; B-score at 10 µM; HEK293 M3R/inducible RGS4, carbachol calcium flux Fluo4; stronger effect = lower value; 310,000 tested, 0.92% active; AID 463111;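 active means B-score of the integrated calcium signal more than 4 SD below the library mean, with starting fluorescence not abnormally high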;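 further: negative B-score means reduced calcium response which marks RGS4 activation or potentiation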
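Material: M3R-expressing HEK293 line, RGS4 induced by doxycycline | Schedule: Overnight RGS4 induction, 30 min dye load 37 °C, 20 min compound RT | Measured by: Fluo4 fluorescence kinetic imaging of calcium | Read-out: Integrated calcium ratio converted to B score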
RGS4 activ val – confirmation of RGS4 activators; AID 602282; HEK293 M3R/RGS4 inducible, carbachol calcium flux Fluo4; 1,100 tested, 89% active; inhibition, % at 10 µM; shares compounds with RGS4 pot;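 active means inhibition above 3 SD of the buffer control wells, cut at about 41% in these data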;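 further: signal is the integrated peak-minus-minimum Fluo4 fluorescence over baseline ratio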
RGS4 act ctr – activity in cells without induced RGS4 expression. shares compounds with RGS4 pot. HEK293 M3R non-induced RGS4, Fluo4 calcium flux; after carbachol challenge at its EC90. inhibition, % at 10 µM. 1,100 tested, 82% active. AID 602283;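 active means inhibition exceeding 3 SD of buffer-only control wells, cut at about 26% in these data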;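 further: percent drop in integrated peak-minus-baseline over baseline Fluo4 ratio after carbachol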
Large screens that a line does not name were inactive (follow-up assays come after a bar, where shown).

Nc1cc(=O)[nH]c(SCC(=O)Nc2cccc([N+](=O)[O-])c2)n1	none
c1ccc(Nc2nc(N3CCCC3)nc(N3CCCC3)n2)cc1	none
COc1ccc(C2C(C#N)=C(N)OC3=C2C(=O)CC(C)(C)C3)c([N+](=O)[O-])c1OC (stereo unspecified)	none
Cc1cc2cc(CNC(=O)Cc3ccc([N+](=O)[O-])cc3)ccc2n1C	none
Cc1ccc(NC(=O)c2cc(C(C)(C)C)nn2Cc2ccccc2)cc1	RGS4 pot -7.64 | RGS4 activ val 95.0 | RGS4 act ctr 82.3
O=C(c1cc(-c2cccc(Cl)c2)nc2ccccc12)N1CCN(c2ccccn2)CC1	RGS4 pot -8.4 | RGS4 activ val 56 | RGS4 act ctr inactive
COc1cccc(C2SCC(=O)N2c2ccc(Br)cc2)c1OC (stereo unspecified)	RGS4 pot -9.8 | RGS4 activ val 91.0 | RGS4 act ctr 91.8
COC(=O)c1ccc(CN2CCC(CO)(Cc3ccccc3Cl)CC2)cc1	RGS4 pot -7.76 | RGS4 activ val 91.5 | RGS4 act ctr 59.8
Cn1c(=O)[nH]c2nnc(-c3ccc(Cl)c(Cl)c3)nc2c1=O	RGS4 pot -8.9 | RGS4 activ val inactive | RGS4 act ctr inactive
O=C(O)c1ccc2c(=O)n3c(nc2c1)/C(=C/c1cccc(O)c1)CC3	none
Cc1cccc(CN2C(=O)/C(=C\c3ccc(C(=O)NCCCN4CCN(C)CC4)cc3)Oc3ccccc32)c1	none
Brc1cccc(-c2cnc3n2CCCCC3)c1	RGS4 pot -7.89 | RGS4 activ val 84.0 | RGS4 act ctr 55.8
CCOC(=O)C1(CC2CC2)CCN(Cc2ccc(C(=O)OC)cc2)CC1	RGS4 pot -8.73 | RGS4 activ val 93.0 | RGS4 act ctr 48.8
COC(=O)c1sccc1NC(=O)CSc1nnnn1-c1ccccc1F	none
CCOC(=O)c1sc(Nc2nc3c(OC)cccc3s2)nc1C	RGS4 pot -7.76 | RGS4 activ val 93.0 | RGS4 act ctr 79.3
O=C(CN1CCN(CCC(=O)Nc2ccccc2F)CC1)Nc1ccc(Cl)cc1	none
COc1ccc(/C=C/CN2CCC(CO)(Cc3ccccc3Cl)CC2)cc1	RGS4 pot -9.73 | RGS4 activ val 89.0 | RGS4 act ctr 39.8
CCCCN(CCCC)S(=O)(=O)c1ccc(NC(=O)c2ccc([N+](=O)[O-])cc2Cl)cc1	RGS4 pot -11 | RGS4 activ val 86 | RGS4 act ctr 60
O=C(N/N=C/c1ccncc1)c1cnccn1	none
O=C(NC1CCCCC1)C(c1ccccc1)N1CCCC1 (stereo unspecified)	RGS4 pot -8.8 | RGS4 activ val 94 | RGS4 act ctr 64
CC(C)c1nc(N2CCN(C(=O)c3ccccc3)CC2)c(C#N)c2c1COC(C)(C)C2	RGS4 pot -8.8 | RGS4 activ val 45 | RGS4 act ctr 84
CC1CCN(c2ccc3c(c2)S(=O)(=O)c2ccccc2C3=O)CC1	RGS4 pot -8.19 | RGS4 activ val 68.5 | RGS4 act ctr 65.3
CNc1ccc(C(O)(C(F)(F)F)C(F)(F)F)cc1C(O)(C(F)(F)F)C(F)(F)F	RGS4 pot -8.2 | RGS4 activ val 90 | RGS4 act ctr 69
COc1ccc(NC(=O)CNC(=O)Cn2cnc3sc(C)c(C)c3c2=O)cc1OC	none
CCn1c2ccccc2c2cc(CN3CCN(S(=O)(=O)CC)CC3)ccc21	none
COC(=O)c1ccc(Cl)c(NC(=O)CN2CCOCC2)c1	none
CCOc1ccc(S(=O)(=O)N(CC(=O)NC2CCCCC2C)Cc2ccco2)cc1 (stereo unspecified)	RGS4 pot -8.22 | RGS4 activ val inactive | RGS4 act ctr inactive
CC(=O)NN1C(=O)/C(=C\c2ccc(Cl)cc2)SC1=S	RGS4 pot -12.3 | RGS4 activ val inactive | RGS4 act ctr inactive
C#CCOCCOCCOCCNc1nc(N2CCN(C(=O)[C@H]([C@@H](C)CC)n3cc([C@@H](N)CC(C)C)nn3)CC2)nc(N2CCN(C(=O)[C@H](CCCCN)n3cc([C@@H](N)C(C)CC)nn3)CC2)n1 (stereo partly specified)	none
CC(C)c1nc(N2CCN(C(=O)c3ccco3)CC2)c(C#N)c2c1COC(C)(C)C2	RGS4 pot -11 | RGS4 activ val 82 | RGS4 act ctr 42
COc1ccc(C2c3ccc4ccccc4c3Oc3ncn(CCCO)c(=N)c32)cc1 (stereo unspecified)	none
COc1ccc(-c2cc(-c3nnc(COC(=O)c4ccc(O)cc4)o3)c3ccccc3n2)cc1OC	RGS4 pot -7.72 | RGS4 activ val 61.5 | RGS4 act ctr inactive
Cc1c(OCC(=O)N(C)C)ccc2c3c(c(=O)oc12)CCCCC3	RGS4 pot -7.9 | RGS4 activ val 64.5 | RGS4 act ctr 31.8
Cc1ccc(C(=O)c2cnc3ccccc3c2-c2ccccc2)cc1	RGS4 pot -8.33 | RGS4 activ val 77.5 | RGS4 act ctr 57.8
CCC(C)[C@H](NC(=O)NC1CCCc2ccccc21)C(=O)OC (stereo partly specified)	RGS4 pot -8.3 | RGS4 activ val inactive | RGS4 act ctr inactive
COc1ccc(NC(=O)COC(=O)Cc2c[nH]c3ccccc23)cc1OC	none
CCCCOc1ccccc1Cn1c(=O)oc2ccc(C)cc21	RGS4 pot -7.68 | RGS4 activ val 91.5 | RGS4 act ctr 90.8
CS(=O)(=O)N(CC(=O)NCCSCc1ccccc1)c1ccccc1	none
O=C(O)CCN1C(=O)C2C3C=CC(C2C1=O)C1C(=O)N(CCC(=O)O)C(=O)C31 (stereo unspecified)	none
CCCn1ncc(CN2CCCC(C(=O)c3cccc(OC(C)C)c3)C2)c1C (stereo unspecified)	none
Cc1ccsc1C(=O)OCC(=O)N1CC(=O)Nc2ccccc21	none
CCOC(=O)C1=C(C)NC(C)=C(C(=O)OCC)C1C(=O)OCC(=O)NC1(C#N)CCCCC1	RGS4 pot -11.1 | RGS4 activ val 45.5 | RGS4 act ctr inactive
Cc1ccc(C(=O)NC(NCc2ccco2)C(Cl)(Cl)Cl)cc1 (stereo unspecified)	none
COc1ccc(NC(=O)CN2CCN(c3ccc(C)cc3C)CC2)cc1	none
Cc1ccc(-c2ccc(/C=N\NC(=O)c3cc4c(ccc5ccccc54)o3)o2)cc1[N+](=O)[O-]	none
NC(=O)CCC(NC(=O)c1ccc(Cl)cc1)C(=O)O (stereo unspecified)	none
Cc1c(C(=O)N2CCN(c3ccccc3)CC2)sc2ncnc(N3CCN(c4ccccn4)CC3)c12	RGS4 pot -9.69 | RGS4 activ val 80.5 | RGS4 act ctr 48.3
Nc1ccc2ncccc2c1N	none (no result: RGS4 inh, Kir21 block, RGS4 pot)
CCNC(=O)COC(=O)C1C(C(=O)OCC)=C(C)NC(C)=C1C(=O)OCC	none
CC(C)(C)c1ccc(C(=O)Nc2ccc(N3CCOCC3)cc2)cc1	none
O=C(NCCc1ccccc1)C1CCCN1C(=O)Nc1ccccc1 (stereo unspecified)	none
CN(C)CCN(C(=O)c1ccc(S(=O)(=O)N(C)C)cc1)c1nc2cc3c(cc2s1)OCCO3	none
CCN1CCN(Cc2cccc(Oc3ccc(Cl)cc3)c2)CC1	RGS4 pot -9.42 | RGS4 activ val 92.5 | RGS4 act ctr 61.3

Assay outcomes: PubChem, Johns Hopkins Ion Channel Center
